Measurements as given in PubChem BioAssay AID463202 (Sanford-Burnham Center for Chemical Genomics, 2010).
Calls of active or inactive are those of the source.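 Rule for the calls: active = inhibition above 50% relative to controls in each of two repeat datasets, tested at 10 µM; inactive = the rest.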

What follows are compounds tested against Vasopressin V2 receptor (Homo sapiens) (UniProt P30518) (assay: vasopressin V2 receptor antagonists, SAR follow-up, selectivity assay for GPR35 antagonist project, imaging, beta-arrestin-GFP, U2OS, antagonist mode (AID 463202)). Conditions: U2OS AVPR2 beta-arrestin-GFP translocation imaging; at 10 µM; stronger effect = higher value.
Procedure, shortened: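 Material: U2OS cells expressing human vasopressin V2 receptor and GFP-β-arrestin / Probe or stimulus: vasopressin agonist at 16 nM for 40 min / Dosing: one 10 µM compound dose / Incubation: 15 min compound pre-incubation, then 40 min agonist exposure / Signal: 40x fluorescence imaging, wavelet analysis of GFP-β-arrestin spots / Controls: low 0.01 µIU/mL, high 10 mIU/mL vasopressin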

Sequence of Vasopressin V2 receptor (Homo sapiens) (P30518 whole entry, looked up): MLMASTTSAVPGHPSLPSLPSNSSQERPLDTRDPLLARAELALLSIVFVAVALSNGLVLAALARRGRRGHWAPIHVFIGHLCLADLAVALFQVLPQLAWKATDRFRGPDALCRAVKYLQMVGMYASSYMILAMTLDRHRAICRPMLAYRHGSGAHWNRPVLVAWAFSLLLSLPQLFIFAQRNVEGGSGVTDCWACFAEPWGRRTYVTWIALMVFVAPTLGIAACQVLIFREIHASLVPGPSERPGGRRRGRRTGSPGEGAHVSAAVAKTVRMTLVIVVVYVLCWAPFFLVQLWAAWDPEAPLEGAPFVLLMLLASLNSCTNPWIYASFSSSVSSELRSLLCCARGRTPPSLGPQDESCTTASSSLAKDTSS

inhibition, inactive:
CCOc1ccc(NC(=O)CSc2nc3ccsc3c(=O)n2Cc2ccc(C(=O)O)cc2)cc1 15.5%
O=C(CCCN1C(=O)/C(=C/c2ccc3c(c2)OCO3)SC1=S)Nc1cccc(C(=O)O)c1 13.2%
O=C(CCCN1C(=O)S/C(=C\C=C\c2ccccc2)C1=O)Nc1ccc(C(=O)O)cc1 18.2%
O=C(CCCN1C(=O)/C(=C\c2ccccc2)SC1=S)Nc1ccc(C(=O)O)cc1 4.8%
O=C(CCCN1C(=O)/C(=C/c2ccc3c(c2)OCO3)SC1=S)Nc1ccc(C(=O)O)cc1 -6.5%
COc1ccc(/C=C2/SC(=S)N(CCCC(=O)Nc3ccc(O)cc3)C2=O)cc1 1.8%
Cc1ccc(Cn2ncc3c(N4CCN(c5ccccc5C)CC4)ncnc32)cc1 36.9%
O=C(CCCN1C(=O)/C(=C/c2ccccc2)SC1=S)Nc1ccc(C(=O)O)c(O)c1 51.3%
CC(/C=C1\SC(=S)N(CCCC(=O)Nc2ccc(C(=O)O)cc2)C1=O)=C\c1ccccc1 18.5%
CC(C)c1ccc(NC(=O)CSc2nc3ccsc3c(=O)n2Cc2ccc(C(=O)O)cc2)cc1 22.9%
O=C(CCCN1C(=O)/C(=C\c2ccccc2)SC1=S)Nc1cccc(C(=O)O)c1 15.9%
COc1ccc(/C=C2\SC(=S)N(CCCC(=O)Nc3ccc(C(=O)O)c(O)c3)C2=O)cc1OC 22.9%
Cc1nc(N2CCC(C)CC2)c2c(C)c(C(=O)Nc3ccc4c(c3)OCCO4)sc2n1 -5.7%
Cc1c(C(=O)Nc2ccc3c(c2)OCCO3)sc2ncnc(N3CCC(C)CC3)c12 -3.7%
O=C(CCCN1C(=O)S/C(=C/C=C/c2ccccc2)C1=O)Nc1ccc(C(=O)O)cc1 8.9%
COc1ccc(/C=C2\SC(=S)N(CCCC(=O)Nc3cccc(C(=O)O)c3)C2=O)cc1OC 27.3%
Cc1ccc(/C=C2\SC(=S)N(CCCC(=O)Nc3ccc(O)cc3)C2=O)cc1 9.2%
CCOC(=O)c1ccc(NC(=O)CCCN2C(=O)/C(=C/c3ccc(C)cc3)SC2=S)cc1 28.8%
O=C(Nc1ccc2nc(SCc3ccccc3)sc2c1)c1ccccc1C(=O)N1CCOCC1 3.3%
O=C(CCCN1C(=O)/C(=C/c2ccc3c(c2)OCO3)SC1=S)Nc1ccc(C(=O)O)c(O)c1 28.4%
Cc1ccc(/C=C2\SC(=S)N(CCCC(=O)Nc3cccc(C(=O)O)c3)C2=O)cc1 8.2%
COc1ccc(/C=C2\SC(=S)N(CCCC(=O)Nc3ccc(O)cc3)C2=O)cc1 25.3%
O=C(Nc1ccc2nc(SCc3ccc(Cl)cc3)sc2c1)c1ccccc1C(=O)N1CCOCC1 -0.8%
Clc1ccc(Cn2ncc3c(N4CCN(c5ccccc5)CC4)ncnc32)cc1 3.4%
CC(/C=C1\SC(=S)N(CCCC(=O)Nc2ccc(C(=O)O)c(O)c2)C1=O)=C\c1ccccc1 30%
CC(C)(C)c1ccc(OCCC(=O)NCCc2ccc(S(N)(=O)=O)cc2)cc1 12.5%
CCc1ccc(/C=C2\SC(=S)N(CCCC(=O)Nc3ccc(C(=O)O)cc3)C2=O)cc1 -6.8%
O=C(CCCN1C(=O)S/C(=C/c2ccccc2)C1=S)Nc1ccc(C(=O)O)cc1 0.7%
Cc1ccccc1N1CCN(c2ncnc3c2cnn3Cc2ccc(Cl)cc2)CC1 7.6%
COc1cccc(/C=C2\SC(=S)N(CCCC(=O)Nc3ccc(C(=O)O)cc3)C2=O)c1 -2.9%
